Measured values taken from ChEMBL document CHEMBL4304818, “1,3,4-Oxadiazol-2-ylbenzenesulfonamides as privileged structures for the inhibition of monoamine oxidase B” (Bioorg Med Chem Lett, 2019).

Tests used:
[1] = biological target: T1, Amine oxidase [flavin-containing] B (Homo sapiens, UniProt P27338); test: Reversible inhibition of human recombinant MAO-B expressed in insect cells microsomes assessed as enzyme residual activity preincubated at concentration of 4 times IC50 with enzyme for 15 mins followed by dialysis of enzyme-inhibitor mixture for 24 hrs followed by twofold dilution and incubation at concentration of 2 times IC50 with enzyme for 20 mins using kynuramine as substrate by fluorescence …
T1 sequence (P27338 whole entry): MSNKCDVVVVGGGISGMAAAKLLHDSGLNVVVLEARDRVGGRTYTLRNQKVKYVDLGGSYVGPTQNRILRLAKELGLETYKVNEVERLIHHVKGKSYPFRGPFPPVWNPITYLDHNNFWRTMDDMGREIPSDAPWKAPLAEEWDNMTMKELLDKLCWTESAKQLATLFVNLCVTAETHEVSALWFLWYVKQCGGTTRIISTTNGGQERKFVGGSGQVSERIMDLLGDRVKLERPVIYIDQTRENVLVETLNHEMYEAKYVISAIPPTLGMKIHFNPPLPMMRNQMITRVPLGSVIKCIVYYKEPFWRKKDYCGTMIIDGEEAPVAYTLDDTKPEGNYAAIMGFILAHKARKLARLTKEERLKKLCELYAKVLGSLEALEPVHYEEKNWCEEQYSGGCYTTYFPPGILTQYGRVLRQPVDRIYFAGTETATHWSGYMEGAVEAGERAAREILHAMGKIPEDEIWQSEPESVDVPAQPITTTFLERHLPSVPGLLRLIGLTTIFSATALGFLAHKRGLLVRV

[2] = biological target: T1, Amine oxidase [flavin-containing] B; test: Inhibition of human recombinant MAO-B expressed in insect cells microsomes assessed as enzyme residual activity preincubated at concentration of 4 times IC50 with enzyme for 24 hrs followed by twofold dilution and incubation at concentration of 2 times IC50 with enzyme for 20 mins using kynuramine as substrate by fluorescence spectrophotometry (reference value: 100%)
[3] = organism: Homo sapiens; test: Selectivity index, ratio of IC50 for human recombinant MAO-A expressed in insect cells microsomes to IC50 for human recombinant MAO-B expressed in insect cells microsomes
Method in brief: (§1)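 Recombinant human MAO-A and MAO-B as enzyme sources with kynuramine as non-selective substrate; product 4-hydroxyquinoline read by fluorescence spectrophotometry. Activity measured across a range of inhibitor concentrations, sigmoidal rate vs log[inhibitor] curves fitted for IC50; triplicate measurements, mean ± SD. Top concentration tested 100 µM. SI taken as IC50(MAO-A)/IC50(MAO-B).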

[4] = biological target: T2, Amine oxidase [flavin-containing] A (Homo sapiens, UniProt P21397); test: Inhibition of human recombinant MAO-A expressed in insect cells microsomes assessed as inhibition of 4-hydroxyquinoline formation using kynuramine as substrate incubated for 20 mins by fluorescence spectrophotometry analysis
T2 sequence (P21397 whole entry): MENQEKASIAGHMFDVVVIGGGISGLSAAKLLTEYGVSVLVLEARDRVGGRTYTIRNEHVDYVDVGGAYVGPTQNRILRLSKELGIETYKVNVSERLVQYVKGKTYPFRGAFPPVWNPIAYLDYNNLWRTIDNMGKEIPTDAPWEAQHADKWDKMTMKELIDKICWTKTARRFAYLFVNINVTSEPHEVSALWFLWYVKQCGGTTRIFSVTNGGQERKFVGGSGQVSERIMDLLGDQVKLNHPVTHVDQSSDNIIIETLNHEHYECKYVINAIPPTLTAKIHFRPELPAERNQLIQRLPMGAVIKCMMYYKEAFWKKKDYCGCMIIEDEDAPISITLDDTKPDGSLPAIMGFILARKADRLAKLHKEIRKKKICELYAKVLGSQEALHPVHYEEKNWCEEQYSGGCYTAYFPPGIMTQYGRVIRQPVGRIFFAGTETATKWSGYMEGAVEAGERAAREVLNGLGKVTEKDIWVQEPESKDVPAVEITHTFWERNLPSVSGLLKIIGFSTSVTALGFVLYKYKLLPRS
Method in brief: as §1

[5] = biological target: T1, Amine oxidase [flavin-containing] B; type: cell-based

Row | Structure (SMILES) | Activity [1] [%] | Activity [2] [%] | IC50 [4] [µM] | IC50 [5] [µM] | Ratio IC50 [3]
1 | NS(=O)(=O)c1ccc(C(=O)NNC(=O)c2ccc(F)cc2)cc1 |  |  | 39.6 | > 100 | < 0.4
2 | N#Cc1ccc(-c2nnc(-c3ccc(S(N)(=O)=O)cc3)o2)cc1 |  |  | 24.3 | 0.318 | 76
3 | NS(=O)(=O)c1ccc(-c2nnc(-c3ccc(F)cc3)o2)cc1 |  |  | 83.8 | 0.079 | 1060
4 | NS(=O)(=O)c1ccc(C(=O)NNC(=O)c2ccc(Cl)cc2)cc1 |  |  | 55.9 | 11.7 | 4.8
5 | NS(=O)(=O)c1cccc(-c2nnc(-c3ccc(F)cc3)o2)c1 |  |  | 34.4 | 0.975 | 35
6 | NS(=O)(=O)c1ccc(C(=O)NNC(=O)c2ccccc2)cc1 |  |  | 62.8 | > 100 | < 0.6
7 | N#Cc1ccc(C(=O)NNC(=O)c2ccc(S(N)(=O)=O)cc2)cc1 |  |  | 16.1 | 1.17 | 14
8 | NS(=O)(=O)c1ccc(-c2nnc(-c3ccc(Cl)cc3)o2)cc1 |  |  | 68 | 0.048 | 1420
9 | NS(=O)(=O)c1ccc(C(=O)NNC(=O)c2ccc(Cl)c(Cl)c2)cc1 |  |  | 13.6 | 10.1 | 1.3

Further lines, with some results ahead:

Row | Activity [1] [%] | Activity [2] [%] | IC50 [4] [µM] | IC50 [5] [µM] | Structure (SMILES) | Ratio IC50 [3]
10 | 60 | 44 |  |  | NS(=O)(=O)c1ccc(-c2nnc(-c3ccc(Cl)c(Cl)c3)o2)cc1 | 
11 |  |  | > 100 | 0.21 | NS(=O)(=O)c1cccc(-c2nnc(-c3ccc(Cl)cc3)o2)c1 | > 476
12 |  |  | > 100 | 0.439 | NS(=O)(=O)c1cc(-c2nnc(-c3ccccc3)o2)ccc1Cl | > 228
13 |  |  | 61.4 | 0.571 | Cc1ccc(-c2nnc(-c3cccc(S(N)(=O)=O)c3)o2)cc1 | 108
14 |  |  | 63.9 | 0.168 | NS(=O)(=O)c1ccc(-c2nnc(-c3ccccc3)o2)cc1 | 380
15 |  |  | > 100 | 0.767 | Cc1ccc(-c2nnc(-c3ccccc3)o2)cc1S(N)(=O)=O | > 130
